Measured values from different studies.
Lines come from different studies, so protocols differ.
PDE10A: cAMP and cAMP-inhibited cGMP 3',5'-cyclic phosphodiesterase 10A (PDE10A, Homo sapiens, UniProt Q9Y233)
SLC6A3: Sodium-dependent dopamine transporter (SLC6A3, Homo sapiens, UniProt Q01959)

SMILES	target	read-out	action	method	cell line	concentration	inhibition
COc1ccc(Cc2nccc3cc(C4COC4)ccc23)cc1OC	PDE10A	enzyme activity	inhibitor	FP		0.1 µM	0%
N#CC[C@@]12C[C@@H]1[C@@H](n1cnc3c(NCc4cccc(Cl)c4)nc(C#Cc4ccc(Cl)s4)nc31)[C@H](O)[C@@H]2O	SLC6A3	ligand displacement		radioligand		10 µM	89%
Cc1cc(O)c(-c2ccc([C@@H](C)CN(C)C)cc2)c2c1[nH]c(=O)c1sccc12	Serine/threonine-protein kinase D1 (PRKD1, Homo sapiens, UniProt Q15139)	enzyme activity	inhibitor			0.1 µM	-0.107%
N#CC[C@@]12C[C@@H]1[C@@H](n1cnc3c(Nc4ccccc4)nc(C#Cc4ccc(Cl)s4)nc31)[C@H](O)[C@@H]2O	SLC6A3	ligand displacement		radioligand		10 µM	18%
c1ccc(-c2cccc(Cc3ncnc4ccccc34)c2)cc1	PDE10A	enzyme activity	inhibitor	FP		0.1 µM	0%
CCOC(=O)[C@@]12C[C@@H]1[C@@H](n1cnc3c(NCCCCCc4ccccc4)nc(C#Cc4ccccc4)nc31)[C@H](O)[C@@H]2O	SLC6A3	transporter uptake	inhibitor	radiometric	HEK293	10 µM	9%
COc1ccc2nccc(Cc3cccc(-c4cnn(C5COC5)c4)c3)c2c1	PDE10A	enzyme activity	inhibitor	FP		0.1 µM	3%
C#Cc1cc(-c2cc(Nc3nc(N[C@@H](C)c4ccc(F)cn4)ncc3Cl)n[nH]2)ccc1C=O	Mitogen-activated protein kinase 15 (MAPK15, Homo sapiens, UniProt Q8TD08)	enzyme activity	inhibitor			0.2 µM	11.5%
NC/C(=C\F)COc1cccc(Cn2c(=S)[nH]c(=O)c3[nH]cnc32)c1	Sodium- and chloride-dependent GABA transporter 1 (Slc6a1, Rattus norvegicus, UniProt P23978)	ligand displacement		radioligand		10 µM	< 50%
